Laboratory results from ChEMBL document CHEMBL3351736, “A promising camptothecin derivative: Semisynthesis, antitumor activity and intestinal permeability” (Eur J Med Chem, 2014).
Calls of active or inactive are those of the source. No cut-off for these calls is given here.

Assays:
MDA-MB-231 [1] = test: Induction of apoptosis in human MDA-MB-231 cells assessed as p53 phosphorylation at Ser15 by Western blotting analysis; type: functional, cell-based
In short: (§1)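 Cells treated 24 h. About 10^6 cells lysed on ice 15 min in Hepes pH 7.4/Triton X-100 buffer with phosphatase and protease inhibitors, then spun 13,000 × g. 30 µg protein run on 12% SDS-PAGE and blotted to nitrocellulose. Primary anti-phospho-p53 (Ser15) and anti-p53 at 1:1000 for 2 h at room temperature, then HRP secondary and ECL densitometry. Results referred to untreated control.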

A-375 [2] = test: Induction of apoptosis in human A375 cells assessed as inhibition of DNA synthesis after 24 hrs by BrdU staining-based ELISA; type: functional, cell-based
In short: (§2)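 Cells seeded at 25,000/well; compounds added 24 h after seeding at a range of concentrations and incubated 24 h. Cells fixed, then colorimetric BrdU-incorporation ELISA. Absorbance read at 370-492 nm over 3 intervals of 5 min. Mean of three separate experiments with triplicate samples.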

A-375 [3] = test: Induction of apoptosis in human A375 cells assessed as inhibition of DNA synthesis at 0.8 to 1.6 uM after 24 hrs by BrdU staining-based ELISA; type: functional, cell-based
In short: (§3)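 BrdU colorimetric cell proliferation ELISA. Cells seeded at 25,000 per well, compounds added 24 h after seeding and incubated 24 h. Cells fixed and the immunoassay run per kit. Absorbance read at 370-492 nm over 3 intervals of 5 min; absorbance difference proportional to BrdU incorporation. Mean of three separate experiments in triplicate, compared with untreated control.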

A-375 [4] = test: Cytotoxicity against human A375 cells after 24 hrs by MTT assay; type: functional, cell-based; details: A-375, 24 h
In short: (§4)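 Cells seeded at 25000 per well and held 24 h at 37 °C in 5% CO2. Medium was then renewed and compounds added at increasing concentrations (DMSO 0.1%, or water for topotecan) for 24 h. MTT solution (5 mg/mL) was added for 3 h at 37 °C, then absorbance read at 570 nm, corrected at 630 nm. IC50 in µM.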

HeLa [5] = test: Induction of apoptosis in human HeLa cells assessed as p53 phosphorylation at Ser15 by Western blotting analysis; type: functional, cell-based; in short: as §1
MDA-MB-231 [6] = test: Induction of apoptosis in human MDA-MB-231 cells assessed as inhibition of DNA synthesis at 0.8 to 1.6 uM after 24 hrs by BrdU staining-based ELISA; type: functional, cell-based; in short: as §3
Jurkat = test: Cytotoxicity against human Jurkat cells after 24 hrs by MTT assay; type: functional, cell-based; in short: as §4
MDA-MB-231 [7] = test: Cytotoxicity against human MDA-MB-231 cells after 24 hrs by MTT assay; type: functional, cell-based; details: MDA-MB-231, 24 h; in short: as §4
HeLa [8] = test: Cytotoxicity against human HeLa cells after 24 hrs by MTT assay; type: functional, cell-based; in short: as §4
HeLa [9] = test: Induction of apoptosis in human HeLa cells assessed as inhibition of DNA synthesis after 24 hrs by BrdU staining-based ELISA; type: functional, cell-based; in short: as §2
A-375 [10] = test: Induction of apoptosis in human A375 cells assessed as p53 phosphorylation at Ser15 by Western blotting analysis; type: functional, cell-based; in short: as §1
MDA-MB-231 [11] = test: Induction of apoptosis in human MDA-MB-231 cells assessed as inhibition of DNA synthesis after 24 hrs by BrdU staining-based ELISA; type: functional, cell-based; in short: as §2
HeLa [12] = test: Induction of apoptosis in human HeLa cells assessed as inhibition of DNA synthesis at 0.8 to 1.6 uM after 24 hrs by BrdU staining-based ELISA; type: functional, cell-based; in short: as §3
Small intestine = test: Effective permeability in Wistar rat small intestine assessed as absorption rate coefficient at 50 uM measured after 5 mins in every 5 min interval up to 30 mins; type: ADME, tissue-based
In short: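 Male Wistar rats fasted 2 h with water available, then anaesthetised with diazepam (1.67 mg/kg), ketamine (50 mg/kg) and atropine (1 mg/kg) and kept at 37°C on a heated surface. In situ intestinal perfusion. Perfusate sampled from 5 min at 5 min intervals up to 30 min. Absorption rate constant (Ka) and Peff derived.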

[13] = Effective permeability in Wistar rat small intestine at 50 uM measured after 5 mins in every 5 min interval up to 30 mins; type: ADME, tissue-based; details: not told, read-out: Peff
In short: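 In situ intestinal perfusion in male Wistar rats fasted 2 h with water allowed. Anaesthesia with diazepam (1.67 mg/kg), ketamine (50 mg/kg) and atropine (1 mg/kg); animals kept at 37 °C. Perfusate sampled every 5 min from 5 to 30 min; absorption rate constant and Peff derived.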

[14] = Effective permeability from apical to basolateral side in human Caco2 cells at 50 uM after 15 to 90 mins by HPLC analysis; type: ADME, cell-based; details: Caco-2, read-out: Peff
In short: (§5)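 Caco-2 monolayers grown 19-22 days on polycarbonate transwell inserts (4.2 cm², 0.4 µm pore) at 37 °C, 5% CO2; TEER checked before and after each run. Compound added to donor side at 37 °C, 50 rpm. Receiver sampled at 15, 30, 60 and 90 min; donor sampled at start and end. HPLC analysis. Sodium azide, when used, placed on both sides. Three independent experiments.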

Caco-2 [15] = test: Induction of apoptosis in human Caco2 cells assessed as vital cells at 0.05 uM after 24 hrs by Annexin V/propidium iodide staining-based flow cytometric analysis (reference value: 96.67 +/- 1.02%); type: functional
Caco-2 [16] = test: Induction of apoptosis in human Caco2 cells assessed as late apoptotic cells at 0.05 uM after 48 hrs by Annexin V/propidium iodide staining-based flow cytometric analysis (reference value: 2.20 +/- 0.77%); type: functional
Caco-2 [17] = test: Induction of apoptosis in human Caco2 cells assessed as late apoptotic cells at 0.05 uM after 24 hrs by Annexin V/propidium iodide staining-based flow cytometric analysis (reference value: 2.20 +/- 0.77%); type: functional
Caco-2 [18] = test: Induction of apoptosis in human Caco2 cells assessed as late apoptotic cells at 0.5 uM after 48 hrs by Annexin V/propidium iodide staining-based flow cytometric analysis (reference value: 2.20 +/- 0.77%); type: functional
[19] = Permeability from basolateral to apical side in human Caco2 cells at 5 to 50 uM after 15 to 90 mins by HPLC analysis; type: ADME, cell-based; details: caco-2, 50 µM; in short: as §5
[20] = Effective permeability from apical to basolateral side in human Caco2 cells at 50 uM after 15 to 90 mins by HPLC analysis in presence of sodium azide; type: ADME, cell-based; details: Caco-2, with sodium azide, read-out: Peff; in short: as §5
[21] = Effective permeability from basolateral to apical side in human Caco2 cells at 50 uM after 15 to 90 mins by HPLC analysis; type: ADME, cell-based; details: Caco-2, read-out: Peff; in short: as §5
Caco-2 [22] = test: Induction of apoptosis in human Caco2 cells assessed as early apoptotic cells at 0.5 uM after 24 hrs by Annexin V/propidium iodide staining-based flow cytometric analysis (reference value: 0.72 +/- 0.03%); type: functional
Caco-2 [23] = test: Induction of apoptosis in human Caco2 cells assessed as early apoptotic cells at 0.05 uM after 48 hrs by Annexin V/propidium iodide staining-based flow cytometric analysis (reference value: 0.72 +/- 0.03%); type: functional
Caco-2 [24] = test: Induction of apoptosis in human Caco2 cells assessed as necrotic cells at 0.5 uM after 48 hrs by Annexin V/propidium iodide staining-based flow cytometric analysis (reference value: 0.41 +/- 0.02%); type: functional
Caco-2 [25] = test: Induction of apoptosis in human Caco2 cells assessed as early apoptotic cells at 0.5 uM after 48 hrs by Annexin V/propidium iodide staining-based flow cytometric analysis (reference value: 0.72 +/- 0.03%); type: functional
Caco-2 [26] = test: Induction of apoptosis in human Caco2 cells assessed as necrotic cells at 0.5 uM after 24 hrs by Annexin V/propidium iodide staining-based flow cytometric analysis (reference value: 0.41 +/- 0.02%); type: functional
Caco-2 [27] = test: Induction of apoptosis in human Caco2 cells assessed as necrotic cells at 0.05 uM after 24 hrs by Annexin V/propidium iodide staining-based flow cytometric analysis (reference value: 0.41 +/- 0.02%); type: functional
Caco-2 [28] = test: Induction of apoptosis in human Caco2 cells assessed as early apoptotic cells at 0.05 uM after 24 hrs by Annexin V/propidium iodide staining-based flow cytometric analysis (reference value: 0.72 +/- 0.03%); type: functional
Caco-2 [29] = test: Induction of apoptosis in human Caco2 cells assessed as vital cells at 0.5 uM after 24 hrs by Annexin V/propidium iodide staining-based flow cytometric analysis (reference value: 96.67 +/- 1.02%); type: functional
Caco-2 [30] = test: Induction of apoptosis in human Caco2 cells assessed as vital cells at 0.05 uM after 48 hrs by Annexin V/propidium iodide staining-based flow cytometric analysis (reference value: 96.67 +/- 1.02%); type: functional
Caco-2 [31] = test: Induction of apoptosis in human Caco2 cells assessed as late apoptotic cells at 0.5 uM after 24 hrs by Annexin V/propidium iodide staining-based flow cytometric analysis (reference value: 2.20 +/- 0.77%); type: functional
[32] = Cytotoxicity against human Caco2 cells after 24 hrs by MTT assay; type: functional, cell-based; details: Caco-2, 24 h
Caco-2 [33] = test: Induction of apoptosis in human Caco2 cells assessed as necrotic cells at 0.05 uM after 48 hrs by Annexin V/propidium iodide staining-based flow cytometric analysis (reference value: 0.41 +/- 0.02%); type: functional
Homo sapiens = species on record: Homo sapiens; test: Activity at Pgp transporter (unknown origin)
[34] = Permeability from apical to basolateral side in human Caco2 cells at 5 to 50 uM after 15 to 90 mins by HPLC analysis; type: ADME, cell-based; details: caco-2, 50 µM; in short: as §5
Caco-2 [35] = test: Induction of apoptosis in human Caco2 cells assessed as vital cells at 0.5 uM after 48 hrs by Annexin V/propidium iodide staining-based flow cytometric analysis (reference value: 96.67 +/- 1.02%); type: functional
[36] = Effective permeability from basolateral to apical side in human Caco2 cells at 50 uM after 15 to 90 mins by HPLC analysis in presence of sodium azide; type: ADME, cell-based; details: Caco-2, with sodium azide, read-out: Peff; in short: as §5

Structure (SMILES) | Activity (MDA-MB-231 [1]) | Activity (A-375 [3]) | IC50 (A-375 [4]) [nM] | Activity (HeLa [5]) | Activity (MDA-MB-231 [6]) | IC50 (Jurkat) [nM] | IC50 (MDA-MB-231 [7]) [nM] | IC50 (HeLa [8]) [nM] | Activity (A-375 [10]) | Activity (HeLa [12]) | Ka (Small intestine) [h⁻¹] | Papp at 5 min, 50 µM [13] [×10⁻⁶ cm/s] | Papp A→B at 50 µM [14] [×10⁻⁶ cm/s] | Activity (Caco-2 [15]) [%] | Activity (Caco-2 [16]) [%] | Activity (Caco-2 [17]) [%] | Activity (Caco-2 [18]) [%] | permeability [19] | Activity (Caco-2 [22]) [%] | Activity (Caco-2 [23]) [%] | also measured
CC[C@@]1(O)C(=O)OCc2c1cc1n(c2=O)Cc2cc3c([N+](=O)[O-])cccc3nc2-1 [RUBITECAN] | Active | Active | 138 | inactive | Active | 128 | 479 | 343 | Active | Active | – | – | – | – | – | – | – | – | – | – | inhibition (A-375 [2]): Dose-dependent effect; inhibition (HeLa [9]): Dose-dependent effect; inhibition (MDA-MB-231 [11]): Dose-dependent effect
COCCc1ccc(OCC(O)CNC(C)C)cc1 (centres undefined) [METOPROLOL] | – | – | – | – | – | – | – | – | – | – | 2.3 | 55.3 | 23 | – | – | – | – | – | – | – | –
CC[C@@]1(O)C(=O)OCc2c1cc1n(c2=O)Cc2cc3c4c(ccc3nc2-1)OCOC4 | Active | Active | 186 | inactive | Active | 124 | 476 | 345 | Active | Active | 3.78 | 93.8 | 10 | 61.56 | 33.54 | 24.72 | 56.08 | permeable | 8.16 | 3.56 | Papp A→B at 50 µM [20]: 8.05 ×10⁻⁶ cm/s; Papp B→A at 50 µM [21]: 9.84 ×10⁻⁶ cm/s; Activity (Caco-2 [24]): 3.2%; Activity (Caco-2 [25]): 3.68%; Activity (Caco-2 [26]): 1.18%; Activity (Caco-2 [27]): 1.92%; Activity (Caco-2 [28]): 11.8%; Activity (Caco-2 [29]): 47.78%; Activity (Caco-2 [30]): 57%; Activity (Caco-2 [31]): 42.88%; IC50 [32]: 104 nM; Activity (Caco-2 [33]): 5.9%; Activity (Homo sapiens): inactive; permeability [34]: permeable; Activity (Caco-2 [35]): 37.04%; Papp B→A at 50 µM [36]: 9.73 ×10⁻⁶ cm/s
CC[C@@]1(O)C(=O)OCc2c1cc1n(c2=O)Cc2cc3ccccc3nc2-1 [CAMPTOTHECIN] | Active | Active | 187 | inactive | Active | 110 | 342 | 420 | Active | Active | 3.02 | 74.8 | 7.88 | 83.26 | 41.38 | 1.4 | 56.16 | permeable | 1.64 | 3.18 | Activity (Caco-2 [24]): 2.76%; Activity (Caco-2 [25]): 4.1%; Activity (Caco-2 [26]): 3.04%; Activity (Caco-2 [27]): 0.12%; Activity (Caco-2 [28]): 15.22%; Activity (Caco-2 [29]): 81.62%; Activity (Caco-2 [30]): 51.12%; Activity (Caco-2 [31]): 13.7%; IC50 [32]: 131 nM; Activity (Caco-2 [33]): 4.32%; permeability [34]: permeable; Activity (Caco-2 [35]): 36.98%
